Six compounds from ChEMBL document CHEMBL4138228, “Substituted carbamothioic amine-1-carbothioic thioanhydrides as novel trichomonicidal fungicides: Design, synthesis, and biology” (Eur J Med Chem, 2018) can be followed below.

The subject of one data set is Cryptococcus neoformans. As to the kind of experiment: Antifungal activity against Cryptococcus neoformans after 48 hrs by broth microdilution method. The class given is functional. A digest of the protocol: (§1)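 Broth microdilution per NCCLS guidelines in MOPS-buffered RPMI 1640; starting inoculum 1-5 x 10^3 CFU/mL; plates incubated at 35 °C; MIC recorded after 48 h; fluconazole as reference; experiments repeated three times.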

In another data set the test system is Nakaseomyces glabratus. The data set can be described thus: Antifungal activity against Candida glabrata ATCC 2001 after 48 hrs by broth microdilution method. Type of data set: functional. The conditions noted are these: ATCC 2001, 48 h. Put shortly:
as §1

For data set [1], the system named is Candida albicans. The data set can be described thus: Antifungal activity against Candida albicans ATCC 10231 after 48 hrs by broth microdilution method. Type of data set: functional. To be noted: ATCC 10231, 48 h. A digest of the protocol: as §1
In data set [2] the test system is Trichomonas vaginalis. The data set can be described thus: Antitrichomonas activity against metronidazole-resistant Trichomonas vaginalis CDC085 ATCC 50143 assessed as decrease in cell viability after 48 hrs by trypan blue exclusion method. The class given is functional. The conditions noted are these: CDC085 ATCC 50143, 48 h.
The subject of data set [3] is Trichomonas vaginalis. As to the kind of experiment: Potency index, ratio of metronidazole MIC to test compound MIC for metronidazole-resistant Trichomonas vaginalis CDC085 ATCC 50143. Type of data set: functional.
Data set [4] can be described thus: Selectivity index, ratio of IC50 for human HeLa cells to MIC for metronidazole-resistant Trichomonas vaginalis CDC085 ATCC 50143. The class given is toxicity. To be noted: read-out: Selectivity Index.
Another data set relates to Candida parapsilosis. As to the kind of experiment: Antifungal activity against Candida parapsilosis ATCC 22019 after 48 hrs by broth microdilution method. Type of data set: functional. To be noted: Lodderomyces parapsilosis, ATCC 22019, 48 h. Put shortly:
as §1

Data set [5] relates to Candida albicans. The data set can be described thus: Antifungal activity against Candida albicans ATCC 14053 after 48 hrs by broth microdilution method. The class given is functional. The conditions noted are these: ATCC 14053, 48 h. Put shortly:
as §1

In data set [6] the test system is Candida albicans. As to the kind of experiment: Antifungal activity against Candida albicans MTCC 183 after 48 hrs by broth microdilution method. Type of data set: functional. The conditions noted are these: MTCC 183, 48 h. Put shortly:
as §1

Data set [7] is described as follows: Selectivity index, ratio of IC50 for human HeLa cells to MIC for metronidazole-susceptible Trichomonas vaginalis. The class given is toxicity. To be noted: read-out: Selectivity Index.
The next data set deals with HeLa. The data set can be described thus: Cytotoxicity against human HeLa cells after 24 hrs by MTT assay. Type of data set: cell-based.
Data set [8] deals with Trichomonas vaginalis. As to the kind of experiment: Antitrichomonas activity against metronidazole-susceptible Trichomonas vaginalis assessed as decrease in cell viability after 48 hrs by trypan blue exclusion method. Type of data set: functional.
Data set [9] relates to Candida albicans. The data set can be described thus: Antifungal activity against Candida albicans patient isolate after 48 hrs by broth microdilution method. Type of data set: functional. Put shortly:
as §1

For data set [10], the system named is Candida albicans. The data set can be described thus: Antifungal activity against Candida albicans ATCC 66027 after 48 hrs by broth microdilution method. Type of data set: functional. The conditions noted are these: ATCC 66027, 48 h. Put shortly: as §1
For data set [11], the system named is Trichophyton mentagrophytes. As to the kind of experiment: Antifungal activity against Trichophyton mentagrophytes after 48 hrs by broth microdilution method. Type of data set: functional. Put shortly: as §1
For the next data set, the system named is Sporothrix schenckii. As to the kind of experiment: Antifungal activity against Sporothrix schenckii after 48 hrs by broth microdilution method. The class given is functional. Put shortly: as §1

≈ marks a conversion by molar mass, not a printed value.

For the compound `CCCCN1CCN(C(=S)SC(=S)N(C)C)CC1`, the MIC against Cryptococcus neoformans amounted to 163 µM (≈ 49.9 µg/mL); against Nakaseomyces glabratus it was 163 µM (≈ 49.9 µg/mL); against Candida albicans [1] it was 163 µM (≈ 49.9 µg/mL); in the data set on Trichomonas vaginalis [2], 81.7 µM (≈ 25 µg/mL); against Candida parapsilosis, 163 µM (≈ 49.9 µg/mL); against Candida albicans [5], 163 µM (≈ 49.9 µg/mL). The MIC came out at 81.7 µM (≈ 25 µg/mL) in the data set with Candida albicans [6]; 20.4 µM (≈ 6.24 µg/mL) in the data set with Trichomonas vaginalis [8]; 163 µM (≈ 49.9 µg/mL) against Candida albicans [9]; 81.7 µM (≈ 25 µg/mL) in the data set on Candida albicans [10]; 163 µM (≈ 49.9 µg/mL) in [11]; 163 µM (≈ 49.9 µg/mL) in the data set with Sporothrix schenckii. In addition, the Ratio in the data set with Trichomonas vaginalis [3] was 1.3 - 9.5. In addition, the values for the selectivity ratio in data set [4] and in data set [7] were 50 and 200, respectively. In the data set on HeLa, this compound returned an IC50 of 4.1 mM.

As for `CN(C)C(=S)SC(=S)N1CCN(C(=S)NCCc2ccccc2)CC1`, the MIC was more than 121 µM in the data set on Cryptococcus neoformans; more than 121 µM in the data set with Nakaseomyces glabratus; more than 121 µM against Candida albicans [1]; 242 µM (≈ 99.9 µg/mL) in the data set on Trichomonas vaginalis [2]; more than 121 µM against Candida parapsilosis; more than 121 µM against Candida albicans [5]. In addition, the MIC was more than 121 µM against Candida albicans [6]; 60.5 µM (≈ 25 µg/mL) in the data set on Trichomonas vaginalis [8]; more than 121 µM against Candida albicans [9]; more than 121 µM with Candida albicans [10]; more than 121 µM in [11]; more than 121 µM against Sporothrix schenckii. In the data set on Trichomonas vaginalis [3], the Ratio is 1.3 - 11.2. Also, the selectivity ratio in data set [4] was more than 20; in data set [7], more than 83. For the same compound, in the data set on HeLa, the IC50 is more than 5 mM.

As for `CN(C)C(=S)SC(=S)N1CCN(C(=O)NC2CCCCC2)CC1`, the MIC with Cryptococcus neoformans was more than 133 µM; against Nakaseomyces glabratus, more than 133 µM; in the data set with Candida albicans [1] it was more than 133 µM; with Trichomonas vaginalis [2], 267 µM (≈ 99.9 µg/mL); with Candida parapsilosis, 133 µM (≈ 49.9 µg/mL); in the data set on Candida albicans [5], more than 133 µM. In addition, the MIC in the data set on Candida albicans [6] was more than 133 µM; in the data set on Trichomonas vaginalis [8] it was 133 µM (≈ 49.9 µg/mL); with Candida albicans [9], more than 133 µM; in the data set on Candida albicans [10], more than 133 µM; in [11], 133 µM (≈ 49.9 µg/mL); in the data set on Sporothrix schenckii, 133 µM (≈ 49.9 µg/mL). The Ratio in the data set with Trichomonas vaginalis [3] is 1.3 - 11.2. For the same compound, the selectivity ratio in data set [4] is more than 18; in data set [7] it was more than 37. The same compound registered a 50% inhibitory concentration (IC50) in the data set on HeLa of more than 5 mM.

Regarding `CCN(C)C(=S)SC(=S)N(C)C`, the MIC in the data set with Cryptococcus neoformans worked out at 225 µM (≈ 50.1 µg/mL); in the data set on Nakaseomyces glabratus, 113 µM (≈ 25 µg/mL); with Candida albicans [1], 113 µM (≈ 25 µg/mL); in the data set with Trichomonas vaginalis [2], 225 µM (≈ 50.1 µg/mL); with Candida parapsilosis, 113 µM (≈ 25 µg/mL); against Candida albicans [5], 113 µM (≈ 25 µg/mL). The MIC against Candida albicans [6] worked out at 56.3 µM (≈ 12.5 µg/mL); in the data set with Trichomonas vaginalis [8] it was 113 µM (≈ 25 µg/mL); in the data set with Candida albicans [9], 113 µM (≈ 25 µg/mL); with Candida albicans [10], 28.1 µM (≈ 6.26 µg/mL); in data set [11], 56.3 µM (≈ 12.5 µg/mL); with Sporothrix schenckii it was 56.3 µM (≈ 12.5 µg/mL). For the same compound, in the data set on Trichomonas vaginalis [3], the Ratio is recorded as 1.5 - 3.8. In addition, the values for the selectivity ratio in data set [4] and in data set [7] were 9 and 18, respectively. The IC50 with HeLa came to 2.07 mM.

Regarding `CN(C)C(=S)SC(=S)N1CCN(C(=S)SCCCC#N)CC1`, the MIC is more than 127 µM with Cryptococcus neoformans; more than 127 µM in the data set on Nakaseomyces glabratus; more than 127 µM against Candida albicans [1]; 127 µM (≈ 50 µg/mL) with Trichomonas vaginalis [2]; more than 127 µM in the data set with Candida parapsilosis; more than 127 µM against Candida albicans [5]. Moreover, the minimum inhibitory concentration (MIC) is more than 127 µM against Candida albicans [6]; 63.6 µM (≈ 25 µg/mL) in the data set with Trichomonas vaginalis [8]; more than 127 µM in the data set on Candida albicans [9]; more than 127 µM in the data set with Candida albicans [10]; 127 µM (≈ 50 µg/mL) in data set [11]; 127 µM (≈ 50 µg/mL) against Sporothrix schenckii. Moreover, the Ratio with Trichomonas vaginalis [3] is reported as 1.3 - 11.2. The figures for the selectivity ratio in data set [4] and in [7] were more than 39 and more than 79, respectively. The IC50 in the data set on HeLa is more than 5 mM.

Consider `CCOC(=O)N1CCN(C(=S)SC(=S)N(C)C)CC1`, for which the MIC is 156 µM (≈ 50.1 µg/mL) against Cryptococcus neoformans; 156 µM (≈ 50.1 µg/mL) in the data set with Nakaseomyces glabratus; more than 156 µM in the data set with Candida albicans [1]; 156 µM (≈ 50.1 µg/mL) with Trichomonas vaginalis [2]; 156 µM (≈ 50.1 µg/mL) against Candida parapsilosis; 156 µM (≈ 50.1 µg/mL) against Candida albicans [5]. For the same compound, the MIC turned out to be 156 µM (≈ 50.1 µg/mL) with Candida albicans [6]; 77.9 µM (≈ 25 µg/mL) in the data set on Trichomonas vaginalis [8]; 156 µM (≈ 50.1 µg/mL) in the data set on Candida albicans [9]; 38.9 µM (≈ 12.5 µg/mL) in the data set on Candida albicans [10]; 77.9 µM (≈ 25 µg/mL) in [11]; 77.9 µM (≈ 25 µg/mL) in the data set with Sporothrix schenckii. For the same compound, the Ratio in the data set with Trichomonas vaginalis [3] was 1.3 - 9.5. Besides, the selectivity ratio in [4] amounted to 3; in [7] it was 6. The IC50 in the data set on HeLa was 0.53 mM.
